Assay results as given in ChEMBL document CHEMBL3870318, “Inhibitor screening and enzymatic activity determination for autophagy target Atg4B using a gel electrophoresis-based assay” (Eur J Med Chem, 2016).
Each block holds one compound with its values, some of them ahead of it. Active and inactive are the calls of the source. The rule behind the calls is not given here.

Columns and labels:
Cysteine protease ATG4B [1] = target: T1, Cysteine protease ATG4B (Homo sapiens, UniProt Q9Y4P1); assay: Inhibition of Atg4B (unknown origin) using YFP-LC3B-EmGFP as substrate after 40 mins by FRET-based assay
T1 sequence (Q9Y4P1 whole entry): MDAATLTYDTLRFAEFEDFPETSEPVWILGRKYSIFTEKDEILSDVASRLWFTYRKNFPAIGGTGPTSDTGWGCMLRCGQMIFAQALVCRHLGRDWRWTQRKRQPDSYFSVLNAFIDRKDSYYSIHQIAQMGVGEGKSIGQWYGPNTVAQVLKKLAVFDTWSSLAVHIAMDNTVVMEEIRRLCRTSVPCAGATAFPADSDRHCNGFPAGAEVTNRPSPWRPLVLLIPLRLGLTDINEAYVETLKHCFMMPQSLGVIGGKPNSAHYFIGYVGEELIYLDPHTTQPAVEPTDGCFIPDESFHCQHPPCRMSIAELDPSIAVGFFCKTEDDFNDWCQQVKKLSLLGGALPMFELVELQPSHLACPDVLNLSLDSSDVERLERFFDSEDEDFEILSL

[2] = target: T2, Cysteine protease ATG4B (Homo sapiens) (UniProt Q9Y4P1); assay: Inhibition of human recombinant GST-tagged Atg4B expressed in Escherichia coli at 4 mM using LC3B-GST as substrate preincubated up to 20 mins followed by substrate addition measured after 6 mins by SDS-PAGE assay
T2 sequence (whole entry): T1 sequence (Q9Y4P1 whole entry)

[3] = target: T2, Cysteine protease ATG4B (Homo sapiens); assay: Inhibition of human recombinant GST-tagged Atg4B expressed in Escherichia coli at 20 mM using LC3B-GST as substrate measured after 6 mins by SDS-PAGE assay
Summary of the method: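 Atg4B at 0.625 ng/µL in Tris-HCl was mixed with inhibitor without preincubation. [LC3B-GST] at 0.4 µg/µL was then added for 6 min. Products were resolved by SDS-PAGE and stained with Oriole fluorescent gel stain. Percent uncleaved substrate was taken by densitometry as OD(LC3B-GST)/[OD(LC3B-GST)+OD(GST)+OD(LC3B)]×100.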

[4] = target: T2, Cysteine protease ATG4B (Homo sapiens); assay: Inhibition of human recombinant GST-tagged Atg4B expressed in Escherichia coli at 5 mM preincubated for 15 mins followed by LC3B-GST substrate addition after 6 mins by SDS-PAGE assay
Summary of the method: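 Enzyme (0.625 ng/µL Atg4B, Tris-HCl buffer) was preincubated with inhibitor for 15 min before [LC3B-GST] (0.4 µg/µL) was added for 6 min. Samples were separated by SDS-PAGE and stained with Oriole. Densitometric optical densities of intact fusion protein, GST and LC3B gave percent uncleaved substrate.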

[5] = target: T2, Cysteine protease ATG4B (Homo sapiens); assay: Inhibition of human recombinant GST-tagged Atg4B expressed in Escherichia coli after 2 to 20 hrs by fluorescence assay
Summary of the method: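 Fluorogenic peptides of 8, 10, 12 or 16 residues matching pro-LC3B Glu105–Gly120 (N-terminal to scissile Gly120), each C-terminally capped with an aminocarboxycoumarin (ACC) tag. Cleavage by Atg4B at about 20 nM was followed by fluorescence release for up to 20 h.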

Cysteine protease ATG4B [6] = target: T1, Cysteine protease ATG4B; assay: Inhibition of wild type recombinant Atg4B (unknown origin) expressed in Escherichia coli BL21 DE3 using N-terminal His6-tagged LC3B-PLA2 as substrate after 60 mins by NBD-C6-HPC dye-based fluorescence assay
[7] = target: T2, Cysteine protease ATG4B (Homo sapiens); assay: Inhibition of human recombinant GST-tagged Atg4B expressed in Escherichia coli at 4 mM preincubated for 15 mins followed by LC3B-GST substrate addition after 6 mins by SDS-PAGE assay
Summary of the method: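 Recombinant human Atg4B (E. coli-expressed) at 0.625 ng/µL, preincubated 15 min with inhibitor. Then LC3B-GST (0.4 µg/µL) added in Tris-HCl buffer and incubated 6 min. Products resolved by SDS-PAGE and stained with Oriole. % uncleaved substrate derived by densitometry as OD(LC3B-GST)/(sum of all bands). Single representative experiment.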

[8] = target: T2, Cysteine protease ATG4B (Homo sapiens); assay: Inhibition of human recombinant GST-tagged Atg4B expressed in Escherichia coli at 40 mM using LC3B-GST as substrate measured after 6 mins by SDS-PAGE assay
Summary of the method: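 Recombinant human Atg4B (E. coli) at 0.625 ng/µL, with inhibitor dilutions of 0–40 mM, either preincubated 15 min or not preincubated. LC3B-GST (0.4 µg/µL) added in Tris-HCl buffer for 6 min. SDS-PAGE separation and Oriole staining followed. % uncleaved fusion protein derived from band optical densities. Single representative experiment.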

Cysteine protease ATG4B [9] = target: T1, Cysteine protease ATG4B; assay: Inhibition of human recombinant GST-tagged Atg4B expressed in Escherichia coli using LC3B-GST as substrate after 6 mins by SDS-PAGE assay

SMILES: O=C(N[C@@H](Cc1ccccc1)C(=O)CCl)OCc1ccccc1
IC50 (Cysteine protease ATG4B [1]): 0.63 µM

SMILES: NC(=O)CI
inhibition [7]: Active
inhibition [8]: Active

SMILES: Cc1cc(O)c2c(=O)c3c(O)cc(O)c4c5c(O)cc(O)c6c(=O)c7c(O)cc(C)c8c1c2c(c34)c(c78)c65 [HYPERICIN]
IC50 (Cysteine protease ATG4B [1]): 57 µM

SMILES: Cc1sc2nc(C3CCCCC3)nc(SCC(=O)N3CC(=O)Nc4ccccc43)c2c1C
inhibition [5]: Active

SMILES: O=C(O)C1=CC(=C(c2ccc(O)c(C(=O)O)c2)c2ccc(O)c(C(=O)O)c2)C=CC1=O [AURINTRICARBOXYLIC ACID]
IC50 (Cysteine protease ATG4B [1]): 1.3 µM
IC50 (Cysteine protease ATG4B [9]): 38 to 45 µM

Further lines, results first:

inhibition [2]: Active
inhibition [3]: Active
inhibition [4]: Active
SMILES: CCN1C(=O)C=CC1=O

inhibition [5]: Active
IC50 (Cysteine protease ATG4B [6]): 5.5 µM
SMILES: O=c1oc2c(O)c(O)cc3c(=O)oc4c(O)c(O)cc1c4c23 [ELLAGIC ACID]

IC50 (Cysteine protease ATG4B [6]): 2.3 µM
SMILES: O=C(O)c1cc(O)c(=O)c2c(O)c(O)ccc2c1 [7-DESHYDROXYPYROGALLIN-4-CARBOXYLIC ACID]
